Measured values collected from several papers.
Cell line: MOLM-13
Effect on: cell growth or viability

| Structure (SMILES) | technique | tested at | time | endpoint | value |
| --- | --- | --- | --- | --- | --- |
| COc1ccc2/c(=N/c3ccccc3NC(=O)[C@@H](N)C(C)(C)C)cc(-c3ccc4c(c3)OCCO4)oc2c1 | CCK-8 | 1 µM | – | inhibition | 2.86% |
| c1cc(N2CCC(N3CCOCC3)CC2)ccc1Nc1ccc2ncc(OCC3CCNCC3)nc2c1 | XTT | – | 7 days | EC50 | > 30000 nM |
| CC(C)(C)c1cc(NC(=O)Nc2ccc(-c3cn4c(n3)sc3cc(OCCN5CCOCC5)ccc34)cc2)no1 | – | – | 72 h | GI50 | 9 nM |
| c1cc(N2CCCC2)ccc1-c1cc2ncc(OCC3CCNCC3)nc2cc1-c1ccc(N2CCCC2)cc1 | XTT | – | 7 days | EC50 | 1700 nM |
| CN(C)CCNC(=O)c1ccc(-c2nc3ccc4[nH]ncc4c3c3c2CCCCC3)c(F)c1 | – | – | 72 h | GI50 | 51 nM |
| c1cc(-c2cc3ncc(OCC4CCNCC4)nc3cc2-c2cccc(N3CCCCC3)c2)cc(N2CCCCC2)c1 | XTT | – | 7 days | EC50 | 1400 nM |
| Cc1cc2c(C(=O)O)cccc2n1-c1nc2c(c(NCc3ccccc3)n1)CCCN2 | – | – | 72 h | IC50 | 400 nM |
| Cc1n[nH]c2ccc3nc(-c4ccc(C(=O)NCCN(C)C)cc4F)c4c(c3c12)CCCC4 | – | – | 72 h | GI50 | 47 nM |
| O=C(Nc1ccccc1/N=c1\cc(-c2ccc3c(c2)OCCO3)oc2cc(F)ccc12)N1CCOCC1 | CCK-8 | 1 µM | – | inhibition | 2.91% |
| c1ccc(Oc2ccc(Nc3ccc4ncc(OCC5CCNCC5)nc4c3)cc2)cc1 | XTT | – | 7 days | EC50 | 1400 nM |
| Cc1n[nH]c2ccc3nc(-c4ccc(C(=O)NCCN(C)C)cc4F)c4c(c3c12)CCCCC4 | – | – | 72 h | GI50 | 150 nM |
| CC(C)(C)[C@H](N)C(=O)Nc1ccccc1/N=c1\cc(-c2ccc3c(c2)OCCO3)oc2cc(F)ccc12 | CCK-8 | 1 µM | – | inhibition | 6.65% |
| CC1(C)CCC(CN2CCN(c3ccc(C(=O)NS(=O)(=O)c4ccc(NCC5CCOCC5)c([N+](=O)[O-])c4)c(Oc4cnc5[nH]ccc5c4)c3)CC2)=C(c2ccc(Cl)cc2)C1 | – | – | – | GI50 | 10 nM |
| CS(=O)(=O)NCCC(=O)Nc1ccccc1/N=c1\cc(-c2ccc3nc(N)oc3c2)oc2ccccc12 | CCK-8 | 1 µM | – | inhibition | 8.5% |
| Cc1n[nH]c2ccc3nc(-c4ccc(C(=O)NCCN(C)C)cc4)c4c(c3c12)CCCC4 | – | – | 72 h | GI50 | 54 nM |
